In ChEMBL document CHEMBL5058577, “EUbOPEN Chemogenomics Library 2 (Multiplex)” (2022):

System: HEK-293T
Experiment: Multiplex assay against HEK293T
Assay type: toxicity, cell-based
Settings: human
In short: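 Per cents of healthy-nucleus cells form the tubulin, mitochondrial-mass and membrane-permeability phenotype values. Live cells were stained at seeding with Hoechst33342, BioTracker Green Microtubule Cytoskeleton Dye, MitoTracker Red and Annexin V Alexa Fluor 680. After compound addition they were imaged on a CQ1 microscope at 37°C and 5% CO2, and CellPathfinder machine-learning gating split them into Hoechst high-intensity objects or normal cells, normal cells into healthy, pyknosed or fragmented nuclei, and pyknosed cells into mitotic or apoptotic.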

[1] = 12 h, 1 µM, compound concentration 1 uM, replicate 1
[2] = 12 h, 1 µM, compound concentration 1 uM, replicate 2
[3] = 12 h, 10 µM, compound concentration 10 uM, replicate 1
[4] = 12 h, 10 µM, compound concentration 10 uM, replicate 2
[5] = 24 h, 1 µM, compound concentration 1 uM, replicate 1
[6] = 24 h, 1 µM, compound concentration 1 uM, replicate 2
[7] = 24 h, 10 µM, compound concentration 10 uM, replicate 1
[8] = 24 h, 10 µM, compound concentration 10 uM, replicate 2
[9] = 48 h, 1 µM, compound concentration 1 uM, replicate 1
[10] = 48 h, 1 µM, compound concentration 1 uM, replicate 2
[11] = 48 h, 10 µM, compound concentration 10 uM, replicate 1
[12] = 48 h, 10 µM, compound concentration 10 uM, replicate 2

With COCCn1c(C)c(C)s/c1=N\C(=O)C1C(C)(C)C1(C)C as the compound, how does the “Population Apoptotic (%)” value [1] read?
The value was 37%.

What about the “Population Fragmented Nuclei (%)” value [1] of the same compound?
The value was 10%.

And the “Population Healthy Nuclei (%)” value [1]?
The value was 77%.

And the “Population Hoechst High Intensity Objects (%)” value [1]?
The value was 6%.

What about the “Population Membrane Permeable-Phenotype (%)” value [1] of the same compound?
The value was 0%.

And the “Population Mitochondria Different-Phenotype (%)” value [1]?
The value was 45%.

What about the “Population Mitotic Cells (%)” value [1] of the same compound?
Its value is 62%.

What about the “Population Normal (%)” value [1] of the same compound?
The value was 93%.

What about the “Population Pyknosed Nuclei (%)” value [1] of the same compound?
Its value is 12%.

What about the “Population Tubulin-Different-Phenotype (%)” value [1] of the same compound?
Its value is 29%.

What about the “Total Cell Count” value [1] of the same compound?
The value was 335.

What about the “Population Apoptotic (%)” value [2] of the same compound?
Its value is 41%.

And the “Population Fragmented Nuclei (%)” value [2]?
The value was 5%.

What about the “Population Healthy Nuclei (%)” value [2] of the same compound?
Its value is 82%.

What about the “Population Hoechst High Intensity Objects (%)” value [2] of the same compound?
Its value is 4%.

And the “Population Mitochondria Different-Phenotype (%)” value [2]?
The value was 77%.

And the “Population Mitotic Cells (%)” value [2]?
Its value is 58%.

What about the “Population Normal (%)” value [2] of the same compound?
Its value is 95%.

And the “Population Tubulin-Different-Phenotype (%)” value [2]?
Its value is 26%.

What about the “Total Cell Count” value [2] of the same compound?
Its value is 304.

What about the “Population Apoptotic (%)” value [3] of the same compound?
The value was 77%.

And the “Population Fragmented Nuclei (%)” value [3]?
The value was 33%.

What about the “Population Healthy Nuclei (%)” value [3] of the same compound?
Its value is 52%.

What about the “Population Hoechst High Intensity Objects (%)” value [3] of the same compound?
The value was 18%.

What about the “Population Membrane Permeable-Phenotype (%)” value [3] of the same compound?
Its value is 0%.

What about the “Population Mitochondria Different-Phenotype (%)” value [3] of the same compound?
Its value is 91%.

What about the “Population Mitotic Cells (%)” value [3] of the same compound?
The value was 22%.

And the “Population Normal (%)” value [3]?
The value was 81%.

And the “Population Pyknosed Nuclei (%)” value [3]?
Its value is 13%.

And the “Population Tubulin-Different-Phenotype (%)” value [3]?
Its value is 67%.

And the “Total Cell Count” value [3]?
Its value is 80.

And the “Population Apoptotic (%)” value [4]?
The value was 53%.

And the “Population Fragmented Nuclei (%)” value [4]?
The value was 8%.

And the “Population Healthy Nuclei (%)” value [4]?
Its value is 75%.

And the “Population Hoechst High Intensity Objects (%)” value [4]?
Its value is 11%.

What about the “Population Mitochondria Different-Phenotype (%)” value [4] of the same compound?
The value was 72%.

What about the “Population Mitotic Cells (%)” value [4] of the same compound?
The value was 46%.

What about the “Population Normal (%)” value [4] of the same compound?
The value was 88%.

What about the “Population Pyknosed Nuclei (%)” value [4] of the same compound?
Its value is 16%.

What about the “Population Tubulin-Different-Phenotype (%)” value [4] of the same compound?
Its value is 38%.

And the “Total Cell Count” value [4]?
Its value is 315.

What about the “Population Apoptotic (%)” value [5] of the same compound?
Its value is 19%.

What about the “Population Fragmented Nuclei (%)” value [5] of the same compound?
The value was 7%.

And the “Population Healthy Nuclei (%)” value [5]?
The value was 81%.

What about the “Population Hoechst High Intensity Objects (%)” value [5] of the same compound?
Its value is 4%.

And the “Population Membrane Permeable-Phenotype (%)” value [5]?
The value was 0%.

And the “Population Mitochondria Different-Phenotype (%)” value [5]?
Its value is 26%.

And the “Population Mitotic Cells (%)” value [5]?
The value was 80%.

And the “Population Normal (%)” value [5]?
Its value is 95%.

What about the “Population Pyknosed Nuclei (%)” value [5] of the same compound?
The value was 11%.

What about the “Population Tubulin-Different-Phenotype (%)” value [5] of the same compound?
The value was 20%.

And the “Total Cell Count” value [5]?
Its value is 447.

And the “Population Apoptotic (%)” value [6]?
The value was 35%.

What about the “Population Fragmented Nuclei (%)” value [6] of the same compound?
Its value is 8%.

And the “Population Hoechst High Intensity Objects (%)” value [6]?
The value was 7%.

And the “Population Mitochondria Different-Phenotype (%)” value [6]?
The value was 47%.

And the “Population Mitotic Cells (%)” value [6]?
Its value is 64%.

What about the “Population Normal (%)” value [6] of the same compound?
The value was 92%.

What about the “Population Pyknosed Nuclei (%)” value [6] of the same compound?
Its value is 10%.

And the “Population Tubulin-Different-Phenotype (%)” value [6]?
Its value is 17%.

What about the “Total Cell Count” value [6] of the same compound?
Its value is 383.

And the “Population Apoptotic (%)” value [7]?
The value was 71%.

What about the “Population Fragmented Nuclei (%)” value [7] of the same compound?
Its value is 30%.

And the “Population Healthy Nuclei (%)” value [7]?
Its value is 61%.

What about the “Population Hoechst High Intensity Objects (%)” value [7] of the same compound?
The value was 15%.

And the “Population Membrane Permeable-Phenotype (%)” value [7]?
The value was 0%.

What about the “Population Mitochondria Different-Phenotype (%)” value [7] of the same compound?
Its value is 53%.

What about the “Population Mitotic Cells (%)” value [7] of the same compound?
Its value is 28%.

What about the “Population Normal (%)” value [7] of the same compound?
Its value is 84%.

And the “Population Pyknosed Nuclei (%)” value [7]?
The value was 8%.

And the “Population Tubulin-Different-Phenotype (%)” value [7]?
Its value is 36%.

And the “Total Cell Count” value [7]?
The value was 101.

And the “Population Apoptotic (%)” value [8]?
Its value is 45%.

What about the “Population Fragmented Nuclei (%)” value [8] of the same compound?
The value was 11%.

What about the “Population Healthy Nuclei (%)” value [8] of the same compound?
Its value is 75%.

And the “Population Hoechst High Intensity Objects (%)” value [8]?
The value was 7%.

And the “Population Mitochondria Different-Phenotype (%)” value [8]?
Its value is 62%.

What about the “Population Mitotic Cells (%)” value [8] of the same compound?
The value was 54%.

What about the “Population Normal (%)” value [8] of the same compound?
The value was 92%.

And the “Population Pyknosed Nuclei (%)” value [8]?
The value was 13%.

What about the “Population Tubulin-Different-Phenotype (%)” value [8] of the same compound?
Its value is 30%.

What about the “Total Cell Count” value [8] of the same compound?
The value was 376.

What about the “Population Apoptotic (%)” value [9] of the same compound?
Its value is 20%.

What about the “Population Fragmented Nuclei (%)” value [9] of the same compound?
The value was 13%.

What about the “Population Healthy Nuclei (%)” value [9] of the same compound?
The value was 75%.

And the “Population Hoechst High Intensity Objects (%)” value [9]?
Its value is 3%.

What about the “Population Membrane Permeable-Phenotype (%)” value [9] of the same compound?
The value was 0%.

What about the “Population Mitochondria Different-Phenotype (%)” value [9] of the same compound?
Its value is 22%.

What about the “Population Mitotic Cells (%)” value [9] of the same compound?
The value was 79%.

And the “Population Normal (%)” value [9]?
The value was 96%.

And the “Population Pyknosed Nuclei (%)” value [9]?
Its value is 11%.

What about the “Population Tubulin-Different-Phenotype (%)” value [9] of the same compound?
The value was 14%.

And the “Total Cell Count” value [9]?
Its value is 649.

And the “Population Apoptotic (%)” value [10]?
Its value is 45%.

And the “Population Fragmented Nuclei (%)” value [10]?
Its value is 11%.

And the “Population Healthy Nuclei (%)” value [10]?
Its value is 81%.

What about the “Population Mitochondria Different-Phenotype (%)” value [10] of the same compound?
Its value is 31%.

What about the “Population Mitotic Cells (%)” value [10] of the same compound?
The value was 55%.

What about the “Population Normal (%)” value [10] of the same compound?
The value was 97%.

And the “Population Pyknosed Nuclei (%)” value [10]?
The value was 7%.

And the “Population Tubulin-Different-Phenotype (%)” value [10]?
Its value is 12%.

What about the “Total Cell Count” value [10] of the same compound?
Its value is 567.

What about the “Population Apoptotic (%)” value [11] of the same compound?
Its value is 60%.

And the “Population Fragmented Nuclei (%)” value [11]?
Its value is 18%.

And the “Population Healthy Nuclei (%)” value [11]?
The value was 73%.

What about the “Population Hoechst High Intensity Objects (%)” value [11] of the same compound?
Its value is 2%.

And the “Population Membrane Permeable-Phenotype (%)” value [11]?
Its value is 2%.

And the “Population Mitochondria Different-Phenotype (%)” value [11]?
The value was 30%.

What about the “Population Mitotic Cells (%)” value [11] of the same compound?
The value was 40%.

What about the “Population Normal (%)” value [11] of the same compound?
The value was 97%.

And the “Population Pyknosed Nuclei (%)” value [11]?
Its value is 8%.

What about the “Population Tubulin-Different-Phenotype (%)” value [11] of the same compound?
The value was 31%.

What about the “Total Cell Count” value [11] of the same compound?
Its value is 191.

And the “Population Apoptotic (%)” value [12]?
The value was 38%.

What about the “Population Fragmented Nuclei (%)” value [12] of the same compound?
Its value is 13%.

And the “Population Healthy Nuclei (%)” value [12]?
The value was 79%.

What about the “Population Hoechst High Intensity Objects (%)” value [12] of the same compound?
The value was 4%.

And the “Population Membrane Permeable-Phenotype (%)” value [12]?
The value was 0%.

What about the “Population Mitochondria Different-Phenotype (%)” value [12] of the same compound?
Its value is 46%.

What about the “Population Mitotic Cells (%)” value [12] of the same compound?
Its value is 61%.

What about the “Population Normal (%)” value [12] of the same compound?
Its value is 95%.

And the “Population Pyknosed Nuclei (%)” value [12]?
Its value is 6%.

What about the “Population Tubulin-Different-Phenotype (%)” value [12] of the same compound?
The value was 24%.

What about the “Total Cell Count” value [12] of the same compound?
Its value is 493.
